Reference: ChEMBL document CHEMBL2380270, “Radiosynthesis and first evaluation in mice of [(18)F]NS14490 for molecular imaging of α7 nicotinic acetylcholine receptors” (Bioorg Med Chem, 2013)

Legend:
Blood [1] = assay: Biodistribution in CD1 mouse blood at 200 to 300 kBq, iv measured at 60 mins by gamma counting analysis in presence of SSR180711; format: ADME, organism-based; details: in vivo, 1 h
Procedure, shortened: (§1)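 Blocking study in female CD-1 mice, n = 7 per blocker, with a matching control group. SSR180711 or NS6740 given at 10 mg kg⁻¹ ip in 0.9% saline 10 min before iv radiotracer (200–300 kBq). Organs taken at 60 min p.i., weighed and gamma-counted; uptake as % ID per g wet weight. Compared with control by two-tailed independent Student's t test.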

Pancreas [2] = assay: Biodistribution in CD1 mouse pancreas at 200 to 300 kBq, iv measured at 5 mins by gamma counting analysis; format: ADME, organism-based; details: in vivo
Procedure, shortened: (§2)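 Female CD-1 mice received 200–300 kBq [18F]radiotracer intravenously. Blood and urine were sampled under anaesthesia, then mice were killed by cervical dislocation at 5, 15, 30 or 60 min p.i. (n = 3; control at 60 min n = 7). Organs were removed and weighed, activity was gamma-counted, and uptake was expressed as % injected dose per g wet tissue.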

Muscle tissue [3] = assay: Biodistribution in CD1 mouse muscle at 200 to 300 kBq, iv measured at 60 mins by gamma counting analysis in presence of SSR180711; format: ADME, organism-based; details: in vivo, 1 h
Procedure, shortened: (§3)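 Blocking design in female CD-1 mice, n = 7 per group. The blocker was given at 10 mg kg^-1 i.p. in 0.9% saline 10 min before i.v. 200–300 kBq [18F]radiotracer. Mice were killed at 60 min p.i. and organs weighed and gamma-counted as % ID per g wet weight. Blocked groups were compared with controls by two-tailed independent Student's t test.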

Brain [4] = assay: Biodistribution in CD1 mouse brain at 200 to 300 kBq, iv measured at 15 mins by gamma counting analysis; format: ADME, organism-based; details: in vivo, 0.25 h
Procedure, shortened: (§4)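 Female CD-1 mice, 200–300 kBq radiotracer given iv, n = 3 per time point. Animals anaesthetised for blood and urine sampling, then killed by cervical dislocation at 5, 15, 30 or 60 min p.i. Organs removed, weighed and gamma-counted; uptake expressed as % injected dose per g wet tissue.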

Muscle tissue [5] = assay: Biodistribution in CD1 mouse muscle at 200 to 300 kBq, iv measured at 30 mins by gamma counting analysis; format: ADME, organism-based; details: in vivo, 0.5 h; procedure, shortened: as §2
Urinary bladder = assay: Biodistribution in CD1 mouse bladder at 200 to 300 kBq, iv measured at 15 mins by gamma counting analysis; format: ADME, organism-based; details: in vivo, 0.25 h; procedure, shortened: as §4
Kidney [6] = assay: Biodistribution in CD1 mouse kidney at 200 to 300 kBq, iv measured at 60 mins by gamma counting analysis in presence of SSR180711; format: ADME, organism-based; details: in vivo, 1 h; procedure, shortened: as §1
Heart [7] = assay: Biodistribution in CD1 mouse heart at 200 to 300 kBq, iv measured at 30 mins by gamma counting analysis; format: ADME, organism-based; details: in vivo, 0.5 h; procedure, shortened: as §4
Mus musculus [8] = assay: Biodistribution in CD1 mouse adrenal at 200 to 300 kBq, iv measured at 60 mins by gamma counting analysis; format: ADME, organism-based, Adrenal gland; details: in vivo, 1 h; procedure, shortened: as §4
Femur [9] = assay: Biodistribution in CD1 mouse femur at 200 to 300 kBq, iv measured at 60 mins by gamma counting analysis in presence of SSR180711; format: ADME, organism-based; details: in vivo, 1 h; procedure, shortened: as §1
Lung = assay: Biodistribution in CD1 mouse lung at 200 to 300 kBq, iv measured at 15 mins by gamma counting analysis; format: ADME, organism-based; details: in vivo, 0.25 h; procedure, shortened: as §2
Femur [10] = assay: Biodistribution in CD1 mouse femur at 200 to 300 kBq, iv measured at 60 mins by gamma counting analysis; format: ADME, organism-based; details: in vivo, 1 h; procedure, shortened: as §4
Heart [11] = assay: Biodistribution in CD1 mouse heart at 200 to 300 kBq, iv measured at 5 mins by gamma counting analysis; format: ADME, organism-based; details: in vivo; procedure, shortened: as §4
Mus musculus [12] = assay: Biodistribution in CD1 mouse large intestine at 200 to 300 kBq, iv measured at 5 mins by gamma counting analysis; format: ADME, organism-based; details: in vivo; procedure, shortened: as §4
Mus musculus [13] = assay: Biodistribution in CD1 mouse small intestine at 200 to 300 kBq, iv measured at 5 mins by gamma counting analysis; format: ADME, organism-based; details: in vivo; procedure, shortened: as §2
Mus musculus [14] = assay: Biodistribution in CD1 mouse small intestine at 200 to 300 kBq, iv measured at 60 mins by gamma counting analysis; format: ADME, organism-based; details: in vivo, 1 h; procedure, shortened: as §2
Stomach = assay: Biodistribution in CD1 mouse stomach at 200 to 300 kBq, iv measured at 30 mins by gamma counting analysis; format: ADME, organism-based; details: in vivo, 0.5 h; procedure, shortened: as §2
Pancreas [15] = assay: Biodistribution in CD1 mouse pancreas at 200 to 300 kBq, iv measured at 15 mins by gamma counting analysis; format: ADME, organism-based; details: in vivo, 0.25 h; procedure, shortened: as §2
Mus musculus [16] = assay: Biodistribution in CD1 mouse thymus at 200 to 300 kBq, iv measured at 60 mins by gamma counting analysis; format: ADME, organism-based; details: in vivo, 1 h
Procedure, shortened: (§5)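 Female CD-1 mice given 200–300 kBq tracer intravenously. Animals anaesthetised for blood and urine sampling, then killed by cervical dislocation at 5, 15, 30 or 60 min (n = 3 per time; n = 7 at 60 min). Organs removed and weighed, activity gamma-counted, expressed as % injected dose per g wet weight. Blocking arm: 10 mg/kg i.p. in 0.9% saline, 10 min before tracer; two-tailed unpaired t test versus control.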

Mus musculus [17] = assay: Biodistribution in CD1 mouse small intestine at 200 to 300 kBq, iv measured at 15 mins by gamma counting analysis; format: ADME, organism-based; details: in vivo, 0.25 h; procedure, shortened: as §2
Pancreas [18] = assay: Biodistribution in CD1 mouse pancreas at 200 to 300 kBq, iv measured at 60 mins by gamma counting analysis; format: ADME, organism-based; details: in vivo, 1 h; procedure, shortened: as §2
Kidney [19] = assay: Biodistribution in CD1 mouse kidney at 200 to 300 kBq, iv measured at 15 mins by gamma counting analysis; format: ADME, organism-based; details: in vivo, 0.25 h; procedure, shortened: as §4
Zone of skin = assay: Biodistribution in CD1 mouse skin at 200 to 300 kBq, iv measured at 60 mins by gamma counting analysis; format: ADME, organism-based; details: in vivo, 1 h; procedure, shortened: as §2
Blood [20] = assay: Biodistribution in CD1 mouse blood at 200 to 300 kBq, iv measured at 30 mins by gamma counting analysis; format: ADME, organism-based; details: in vivo, 0.5 h; procedure, shortened: as §4
Liver [21] = assay: Biodistribution in CD1 mouse liver at 200 to 300 kBq, iv measured at 60 mins by gamma counting analysis; format: ADME, organism-based; details: in vivo, 1 h; procedure, shortened: as §2
Pancreas [22] = assay: Biodistribution in CD1 mouse pancreas at 200 to 300 kBq, iv measured at 30 mins by gamma counting analysis; format: ADME, organism-based; details: in vivo, 0.5 h; procedure, shortened: as §2
Blood [23] = assay: Biodistribution in CD1 mouse blood at 200 to 300 kBq, iv measured at 15 mins by gamma counting analysis; format: ADME, organism-based; details: in vivo, 0.25 h; procedure, shortened: as §4
Brain [24] = assay: Biodistribution in CD1 mouse brain at 200 to 300 kBq, iv measured at 30 mins by gamma counting analysis; format: ADME, organism-based; details: in vivo, 0.5 h; procedure, shortened: as §4
Liver [25] = assay: Biodistribution in CD1 mouse liver at 200 to 300 kBq, iv measured at 15 mins by gamma counting analysis; format: ADME, organism-based; details: in vivo, 0.25 h; procedure, shortened: as §2
Femur [26] = assay: Biodistribution in CD1 mouse femur at 200 to 300 kBq, iv measured at 15 mins by gamma counting analysis; format: ADME, organism-based; details: in vivo, 0.25 h; procedure, shortened: as §4
Spleen = assay: Biodistribution in CD1 mouse spleen at 200 to 300 kBq, iv measured at 60 mins by gamma counting analysis in presence of SSR180711; format: ADME, organism-based; details: in vivo, 1 h; procedure, shortened: as §3
Blood [27] = assay: Biodistribution in CD1 mouse blood at 200 to 300 kBq, iv measured at 5 mins by gamma counting analysis; format: ADME, organism-based; details: in vivo; procedure, shortened: as §4
Mus musculus [28] = assay: Biodistribution in CD1 mouse thymus at 200 to 300 kBq, iv measured at 5 mins by gamma counting analysis; format: ADME, organism-based; details: in vivo; procedure, shortened: as §5

O=C(Oc1ccc(Br)cc1)N1CCN2CCC1CC2 [SSR180711]
Drug uptake (Blood [1]): 0.78 % ID/g | Drug uptake (Pancreas [2]): 5.16 % ID/g | Drug uptake (Muscle tissue [3]): 1.02 % ID/g | Drug uptake (Brain [4]): 0.24 % ID/g | Drug uptake (Muscle tissue [5]): 1.26 % ID/g | Drug uptake (Urinary bladder): 2.19 % ID/g | Drug uptake (Kidney [6]): 10.5 % ID/g | Drug uptake (Heart [7]): 2.41 % ID/g | Drug uptake (Mus musculus [8]): 3.01 % ID/g | Drug uptake (Femur [9]): 1.43 % ID/g | Drug uptake (Lung): 10.8 % ID/g | Drug uptake (Femur [10]): 2.09 % ID/g | Drug uptake (Heart [11]): 3.35 % ID/g | Drug uptake (Mus musculus [12]): 1.36 % ID/g | Drug uptake (Mus musculus [13]): 3.44 % ID/g | Drug uptake (Mus musculus [14]): 16.1 % ID/g | Drug uptake (Stomach): 7.29 % ID/g | Drug uptake (Pancreas [15]): 5.48 % ID/g | Drug uptake (Mus musculus [16]): 2.75 % ID/g | Drug uptake (Mus musculus [17]): 6.72 % ID/g | Drug uptake (Pancreas [18]): 3.12 % ID/g | Drug uptake (Kidney [19]): 10.6 % ID/g | Drug uptake (Zone of skin): 1.94 % ID/g | Drug uptake (Blood [20]): 1.01 % ID/g | Drug uptake (Liver [21]): 7.79 % ID/g | Drug uptake (Pancreas [22]): 4.2 % ID/g | Drug uptake (Blood [23]): 1.25 % ID/g | Drug uptake (Brain [24]): 0.18 % ID/g | Drug uptake (Liver [25]): 9.39 % ID/g | Drug uptake (Femur [26]): 2.15 % ID/g | Drug uptake (Spleen): 7.53 % ID/g | Drug uptake (Blood [27]): 1.6 % ID/g | Drug uptake (Mus musculus [28]): 1.95 % ID/g
